Reference: ChEMBL document CHEMBL4411297, “Discovery, synthesis and anti-atherosclerotic activities of a novel selective sphingomyelin synthase 2 inhibitor” (Eur J Med Chem, 2019)
Calls of active or inactive are those of the source. No cut-off for these calls is given here.

How the values were obtained:
[1] = biological target: T1, Phosphatidylcholine:ceramide cholinephosphotransferase 2 (Homo sapiens) (UniProt Q8NHU3); assay: Inhibition of SMS2 in human HuH7 cells assessed as down regulation of apoB secretion incubated for 17 hrs followed by further incubation for 2 hrs in presence of [35S]-methionine; assay type: cell-based
T1 sequence (whole entry): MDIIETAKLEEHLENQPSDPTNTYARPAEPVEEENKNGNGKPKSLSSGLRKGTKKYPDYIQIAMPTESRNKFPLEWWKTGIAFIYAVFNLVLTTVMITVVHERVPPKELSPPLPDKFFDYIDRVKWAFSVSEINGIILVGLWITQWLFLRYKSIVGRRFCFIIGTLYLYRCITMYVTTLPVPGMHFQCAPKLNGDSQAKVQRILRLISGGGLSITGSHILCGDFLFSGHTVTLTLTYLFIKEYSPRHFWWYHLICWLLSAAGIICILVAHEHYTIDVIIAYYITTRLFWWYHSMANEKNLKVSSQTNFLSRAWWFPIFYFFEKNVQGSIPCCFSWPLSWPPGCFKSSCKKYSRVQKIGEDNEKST
Procedure, shortened: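 Huh7 human hepatoma cells treated with inhibitor 17 h, then pulse-labeled with [³⁵S]-methionine for 2 h with vehicle or compound; secreted [³⁵S]-apoB in medium detected and quantified.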

[2] = AUC (0 to 8 hrs) in C57BL/6J mouse at 100 mg/kg/day, ig by HPLC-MS/MS analysis; assay type: ADME, organism-based; set-up: dose 100 mg/kg/day, time < 8 hr, route intragastric; conditions: in vivo, po
Procedure, shortened: (§1)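 Male C57BL/6J mice, six to eight weeks old, about 20 g, fasted 12 h with free water. Given a single intragastric dose of 25, 50 or 100 mg/kg in 10% DMSO/30% PEG-100/0.9% NaCl. Blood taken retro-orbitally at 5 min to 8 h. Plasma protein-precipitated with methanol plus internal standard, then HPLC-MS/MS on a C18 column. Noncompartmental analysis, n = 6.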

[3] = AUC (0 to infinity) in C57BL/6J mouse at 100 mg/kg/day, ig by HPLC-MS/MS analysis; assay type: ADME, organism-based; set-up: dose 100 mg/kg/day, route intragastric, time infinity; conditions: in vivo, po; procedure, shortened: as §1
[4] = Apparent oral clearance in C57BL/6J mouse at 100 mg/kg/day, ig by HPLC-MS/MS analysis; assay type: ADME, organism-based; conditions: in vivo; procedure, shortened: as §1
[5] = MRT (0 to 8 hrs) in C57BL/6J mouse at 100 mg/kg/day, ig by HPLC-MS/MS analysis; assay type: ADME, organism-based; conditions: in vivo, po
Procedure, shortened: (§2)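 Male C57BL/6J mice (6–8 weeks, ~20 g), fasted 12 h, given a single intragastric dose of 25, 50 or 100 mg/kg in 10% DMSO/30% PEG/0.9% NaCl. Retro-orbital blood at 5 min to 8 h; plasma protein-precipitated with methanol plus internal standard, assayed by LC-MS/MS; noncompartmental analysis. Mean ± SD, n = 6.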

[6] = MRT (0 to infinity) in C57BL/6J mouse at 100 mg/kg/day, ig by HPLC-MS/MS analysis; assay type: ADME, organism-based; conditions: in vivo, po; procedure, shortened: as §2
[7] = Dose normalized AUC (0 to 8 hrs) in C57BL/6J mouse at 50 mg/kg/day, ig by HPLC-MS/MS analysis; assay type: ADME, organism-based; conditions: in vivo, po; procedure, shortened: as §1
[8] = Half life in C57BL/6J mouse at 50 mg/kg/day, ig by HPLC-MS/MS analysis; assay type: ADME, organism-based; conditions: in vivo, po; procedure, shortened: as §1
[9] = MRT (0 to 8 hrs) in C57BL/6J mouse at 50 mg/kg/day, ig by HPLC-MS/MS analysis; assay type: ADME, organism-based; conditions: in vivo, po; procedure, shortened: as §2
[10] = Tmax in C57BL/6J mouse at 25 mg/kg/day, ig by HPLC-MS/MS analysis; assay type: ADME, organism-based; conditions: in vivo, po; procedure, shortened: as §2
[11] = MRT (0 to infinity) in C57BL/6J mouse at 25 mg/kg/day, ig by HPLC-MS/MS analysis; assay type: ADME, organism-based; conditions: in vivo, po; procedure, shortened: as §2
[12] = system: Mus musculus; assay: Down regulation of sphingomyelin levels in C57BL/6J mouse plasma at 100 mg/kg/day, ig qd for 7 days measured on day 3 and 7; assay type: functional, organism-based
Procedure, shortened: (§3)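 C57BL/6J mice dosed by gavage at 100 mg/kg once daily for 7 days. Plasma SM sampled on days 0, 3 and 7. Plasma ALT and AST measured on day 7 by automated analyzer. Compared with vehicle, n = 10.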

[13] = system: Mus musculus; assay: Effect on plasma AST levels in C57BL/6J mouse at 100 mg/kg/day, ig qd for 7 days measured on day 7; assay type: ADME, organism-based; conditions: in vivo, po, 168 h; procedure, shortened: as §3
[14] = system: Mus musculus; assay: Anti-atherosclerotic activity in apoE knockout mouse fed with western-type diet assessed as reduction in lymphocyte count at 12.5 mg/kg/day, ig for 7 weeks by flow cytometric analysis relative to control; assay type: functional; set-up: scale not given: the % may be the effect or the level left
Procedure, shortened: (§4)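 ApoE KO mice started at 8 weeks old on Western-type diet for 6 weeks. Then dosed by gavage daily with vehicle, 12.5 or 40 mg/kg for 7 weeks with the diet continued, 10 mice per group. Blood single-cell suspensions stained with antibodies in PBS and analysed by flow cytometry. Mean ± SD, n = 5.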

[15] = system: Mus musculus; assay: Anti-atherosclerotic activity in apoE knockout mouse fed with western-type diet assessed as reduction in lymphocyte count at 40 mg/kg/day, ig for 7 weeks by flow cytometric analysis relative to control; assay type: functional; set-up: scale not given: the % may be the effect or the level left; procedure, shortened: as §4
[16] = system: Mus musculus; assay: Anti-atherosclerotic activity in apoE knockout mouse fed with western-type diet assessed as reduction in monocyte count at 40 mg/kg/day, ig for 7 weeks by flow cytometric analysis relative to control; assay type: functional; set-up: scale not given: the % may be the effect or the level left; procedure, shortened: as §4
[17] = system: Mus musculus; assay: Anti-atherosclerotic activity in apoE knockout mouse fed with western-type diet assessed as reduction in CD4+/CD8+ cell ratio at 12.5 mg/kg/day, ig for 7 weeks by flow cytometric analysis relative to control; assay type: functional; set-up: scale not given: the % may be the effect or the level left; procedure, shortened: as §4
[18] = system: Mus musculus; assay: Anti-atherosclerotic activity in apoE knockout mouse fed with western-type diet assessed as reduction in CD11b+/CD11c+ dendritic cells at 40 mg/kg/day, ig for 7 weeks by flow cytometric analysis relative to control; assay type: functional; set-up: scale not given: the % may be the effect or the level left; procedure, shortened: as §4
[19] = system: Mus musculus; assay: Anti-atherosclerotic activity in apoE knockout mouse fed with western-type diet assessed as reduction in lesions in proximal aorta at 12.5 mg/kg/day, ig for 7 weeks by hematoxylin and eosin staining-based assay relative to control; assay type: functional; set-up: scale not given: the % may be the effect or the level left
Procedure, shortened: (§5)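 ApoE KO mice fed Western-type diet, then given 12.5 or 40 mg/kg/day by gavage in 30% PEG-400/10% DMSO/0.9% NaCl for 7 weeks. Aortic root: H&E-stained 4 µm sections, mean lesion area from 6 sections per animal. Whole aorta: en face Oil Red O staining, percentage of area stained. Compared with vehicle, n = 10.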

[20] = system: Mus musculus; assay: Anti-atherosclerotic activity in apoE knockout mouse fed with western-type diet assessed as reduction in lesions in proximal aorta at 40 mg/kg/day, ig for 7 weeks by hematoxylin and eosin staining-based assay relative to control; assay type: functional; set-up: scale not given: the % may be the effect or the level left; procedure, shortened: as §5
[21] = system: Mus musculus; assay: Anti-atherosclerotic activity in apoE knockout mouse fed with western-type diet assessed as reduction in macrophage content at 12.5 mg/kg/day, ig for 7 weeks by immunostaining assay relative to control; assay type: functional; set-up: scale not given: the % may be the effect or the level left
Procedure, shortened: (§6)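 ApoE KO mice on Western-type diet, dosed by gavage at 12.5 or 40 mg/kg/day for 7 weeks. Aortic root sections 4 µm thick immunostained with MOMA-2: primary antibody 1 h at room temperature, biotinylated secondary, HRP-streptavidin, DAB, hematoxylin counterstain. Stained area quantified and expressed relative to vehicle.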

[22] = system: Mus musculus; assay: Anti-atherosclerotic activity in apoE knockout mouse fed with western-type diet assessed as reduction in macrophage content at 40 mg/kg/day, ig for 7 weeks by immunostaining assay relative to control; assay type: functional; set-up: scale not given: the % may be the effect or the level left; procedure, shortened: as §6

- inhibition [1]: Dose-dependent effect
- AUC at 8 h [2]: 13200 ng·h/mL
- AUC(0-inf) [3]: 14500 ng·h/mL
- CL/F [4]: 143 mL/min
- MRT [5]: 1.66 h
- MRT inf [6]: 2.57 h
- AUC/dose [7]: 0.12 µg·h/mL
- half-life [8]: 1.83 h
- MRT [9]: 1.66 h
- Tmax [10]: 6.6 min
- MRT inf [11]: 3.64 h
Compound: CCc1ccccc1COc1ccccc1C(=O)Nc1cccnc1
- Activity [12]: Active
- Activity [13]: Non-Toxic
- Activity [14]: 21%
- Activity [15]: 24%
- Activity [16]: 50%
- Activity [17]: 34%
- Activity [18]: 57%
- Activity [19]: 38%
- Activity [20]: 50%
- Activity [21]: 28%
- Activity [22]: 55%
